Consider 28 compounds from ChEMBL document CHEMBL3808376, “Iminolactones as tools for inversion of the absolute configuration of α-amino acids and as inhibitors of cancer cell proliferation” (Eur J Med Chem, 2016).

Each structure is given as a SMILES string. Bounds are passed on as bounds.

In one test the test system is EL4. Put plainly: Antiproliferative activity against mouse EL4 cells after 48 hrs by Sulforhodamine B assay. The format is functional, cell-based. Particulars: EL4, 48 h. A digest of the protocol:
(§1)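 Cancer lines from the National Cancer Institute (murine leukemic EL4, human breast MCF7, human prostate PC3), in a standard high-flux screening format. Cells incubated with compound at several concentrations, 37 °C for 48 h. Trichloroacetic acid fixation, sulforhodamine B staining, absorbance read at 490 nm. IC50 reported as mean SD of three experiments.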
(Sulforhodamine B stains cellular protein and so reports cell mass.)

A short description of test [1]: Antiproliferative activity against human PC3 cells after 48 hrs by Sulforhodamine B assay. The format is functional, cell-based. Conditions: PC-3, 48 h. A digest of the protocol: as §1
Test [2] can be described thus: Antiproliferative activity against mouse McCoy cells after 48 hrs by Sulforhodamine B assay. The format is cell-based.
The next test has as its system MCF7. In words: Antiproliferative activity against human MCF7 cells after 48 hrs by Sulforhodamine B assay. The format is functional, cell-based. Particulars: MCF7, 48 h. A digest of the protocol: as §1
A short description of test [3]: Antiproliferative activity against human MCF10A cells after 48 hrs by Sulforhodamine B assay. It is filed as cell-based. Particulars: MCF-10A.
A short description of test [4]: Antiproliferative activity against mouse NIH/3T3 cells after 48 hrs by Sulforhodamine B assay. It is filed as cell-based. Conditions: NIH3T3, 48 h.

Consider `O=C1O[C@H]2CCc3ccccc3C2=N[C@H]1Cc1ccccc1`, for which the IC50 (commonly the concentration needed to halve the response being measured) is 39 µM with EL4; 45 µM in test [1]; above 1000 µM in test [2]; 41 µM in the test on MCF7; above 1000 µM in test [3]; above 1000 µM in test [4].
In the case of `CC1(C)[C@H]2CC[C@]1(C)[C@H]1OC(=O)CN=C21`, the concentration for half-maximal inhibition (IC50) with EL4 was 82 µM; in test [1], 145 µM; in test [2], above 900 µM; in the test with MCF7, 135 µM; in test [3] it was above 900 µM; in test [4] it was above 900 µM.
With `CC(C)(C)OC(=O)CC[C@H]1N=C2C[C@H]3C[C@H](C3(C)C)[C@@]2(C)OC1=O`, the IC50 in the test with EL4 was 51 µM; in test [1], 55 µM; in test [2], above 1200 µM; with MCF7, 54 µM; in test [3], above 1200 µM; in test [4], above 1200 µM.
Take `C[C@@]12CCCC[C@H]1CC=C(O)C2=O`: the half-maximal inhibitory concentration (IC50) in the test on EL4 was 114 µM; in test [1], 119 µM; in test [2] it was above 2000 µM; in the test on MCF7, 119 µM; in test [3], above 2000 µM; in test [4], above 2000 µM.
Take `C[C@H]1N=C2C[C@H]3C[C@H](C3(C)C)[C@@]2(C)OC1=O`: the 50% inhibitory concentration (IC50) with EL4 is 27 µM; in test [1], 42 µM; in test [2], above 1800 µM; with MCF7, 38 µM; in test [3], above 1800 µM; in test [4], above 1800 µM.
Turning to `CC(C)(C)OC(=O)NCCC[C@H]1N=C2C[C@H]3C[C@H](C3(C)C)[C@@]2(C)OC1=O`, the IC50 in the test with EL4 was 48 µM; in test [1] it was 60 µM; in test [2], above 1500 µM; with MCF7, 56 µM; in test [3], above 1500 µM; in test [4], above 1500 µM.
As for `C[C@@]12CCCC[C@H]1CC[C@@H]1OC(=O)[C@H](Cc3ccccc3)N=C12`, the IC50 with EL4 was 50 µM; in test [1], 51 µM; in test [2], above 1700 µM; in the test on MCF7 it was 53 µM; in test [3] it was above 1700 µM; in test [4], above 1700 µM.
For `C[C@H]1N=C2[C@H](CC[C@@H]3CCCC[C@@]23C)OC1=O`, the IC50 was 53 µM with EL4; 57 µM in test [1]; above 2000 µM in test [2]; 57 µM in the test with MCF7; above 2000 µM in test [3]; above 2000 µM in test [4].
Consider `CC(C)(C)OC(=O)NCCCC[C@@H]1N=C2C[C@@H]3C[C@@H](C3(C)C)[C@]2(C)OC1=O`, for which the IC50 with EL4 is 15 µM; in test [1], 18 µM; in test [2], above 800 µM; with MCF7 it was 17 µM; in test [3] it was above 800 µM; in test [4], above 800 µM.
`CC1(C)[C@@H]2CC3=N[C@@H](Cc4ccccc4)C(=O)O[C@@]3(C)[C@H]1C2`: the half-inhibitory concentration (IC50) with EL4 is above 300 µM; in test [1], above 300 µM; in test [2], above 1000 µM; in the test on MCF7 it was above 300 µM; in test [3], above 1000 µM; in test [4] it was above 1000 µM.
With `CC1(C)[C@@H]2CC3=NCC(=O)O[C@@]3(C)[C@H]1C2`, the IC50 with EL4 was 19 µM; in test [1] it was 43 µM; in test [2], above 900 µM; in the test on MCF7, 22 µM; in test [3] it was above 900 µM; in test [4], above 900 µM.
In test [1], `CC1(C)[C@H]2CC[C@]1(C)[C@H]1OC(=O)[C@H](Cc3ccccc3)N=C21` had an IC50 of 160 µM.
`CC1(C)[C@H]2CC3=N[C@H](Cc4ccccc4)C(=O)O[C@]3(C)[C@@H]1C2`: the half-inhibitory concentration (IC50) in the test on EL4 is 7.7 µM; in test [1], 9.4 µM; in test [2] it was above 1500 µM; with MCF7, 8.4 µM; in test [3], above 1500 µM; in test [4] it was above 1500 µM.
For the compound `CC1(C)[C@H]2CC3=N[C@H](CCC(=O)O)C(=O)O[C@]3(C)[C@@H]1C2`, the IC50 was 30 µM in the test with EL4; 38 µM in test [1]; above 1200 µM in test [2]; 34 µM in the test on MCF7; above 1200 µM in test [3]; above 1200 µM in test [4].
As to `CC(C)(C)OC(=O)NCCCC[C@H]1N=C2C[C@H]3C[C@H](C3(C)C)[C@@]2(C)OC1=O`, the 50% inhibitory concentration (IC50) was 14.5 µM with EL4; 15.9 µM in test [1]; above 1300 µM in test [2]; 15.3 µM in the test on MCF7; above 1300 µM in test [3]; above 1300 µM in test [4].
`O=C1O[C@H]2CCc3ccccc3C2=N[C@H]1Cc1c[nH]c2ccccc12`: the IC50 is 36 µM in the test with EL4; 39 µM in test [1]; above 1000 µM in test [2]; 39 µM in the test with MCF7; above 1000 µM in test [3]; above 1000 µM in test [4].
Turning to `CC1(C)[C@H]2CC3=NCC(=O)O[C@]3(C)[C@@H]1C2`, the half-maximal inhibitory concentration (IC50) in the test with EL4 is above 300 µM; in test [1], above 300 µM; in test [2] it was above 2000 µM; in the test on MCF7 it was above 300 µM; in test [3], above 2000 µM; in test [4], above 2000 µM.
Take `CC(C)(C)OC(=O)NCCC[C@@H]1N=C2C[C@@H]3C[C@@H](C3(C)C)[C@]2(C)OC1=O`: the IC50 in the test with EL4 is 4.1 µM; in test [1] it was 6.6 µM; in test [2] it was above 1200 µM; in the test with MCF7, 6.3 µM; in test [3] it was above 1200 µM; in test [4] it was above 1200 µM.
`O=C1O[C@@H]2CCc3ccccc3C2=N[C@H]1Cc1c[nH]c2ccccc12`: the IC50 is 22 µM in the test on EL4; 26 µM in test [1]; above 1000 µM in test [2]; 25 µM in the test on MCF7; above 1000 µM in test [3]; above 1000 µM in test [4].
With `O=C1O[C@@H]2CCc3ccccc3C2=N[C@H]1Cc1ccccc1`, the half-inhibitory concentration (IC50) in the test on EL4 is 24 µM; in test [1], 30 µM; in test [2] it was above 1000 µM; in the test with MCF7 it was 27 µM; in test [3] it was above 1000 µM; in test [4], above 1000 µM.
With `C[C@@]12CCCC[C@H]1CC[C@@H]1OC(=O)[C@H](Cc3c[nH]c4ccccc34)N=C12`, the IC50 is 71 µM with EL4; 83 µM in test [1]; above 1500 µM in test [2]; 77 µM with MCF7; above 1500 µM in test [3]; above 1500 µM in test [4].
For the compound `C[C@@]12CCCC[C@H]1CC[C@@H]1OC(=O)[C@@H](Cc3ccccc3)N=C12`, the IC50 in the test with EL4 was 12 µM; in test [1], 12 µM; in test [2] it was above 1200 µM; with MCF7, 12 µM; in test [3], above 1200 µM; in test [4] it was above 1200 µM.
Take `CC1(C)[C@@H]2CC3=N[C@@H](CCC(=O)O)C(=O)O[C@@]3(C)[C@H]1C2`: the concentration for half-maximal inhibition (IC50) is 36 µM with EL4; 42 µM in test [1]; above 1200 µM in test [2]; 38 µM in the test on MCF7; above 1200 µM in test [3]; above 1200 µM in test [4].
Take `CC(C)(C)OC(=O)CC[C@@H]1N=C2C[C@@H]3C[C@@H](C3(C)C)[C@]2(C)OC1=O`: the 50% inhibitory concentration (IC50) in the test on EL4 is 36 µM; in test [1], 42 µM; in test [2], above 1000 µM; in the test with MCF7, 40 µM; in test [3] it was above 1000 µM; in test [4], above 1000 µM.
Regarding `C[C@@H]1N=C2C[C@@H]3C[C@@H](C3(C)C)[C@]2(C)OC1=O`, the concentration for half-maximal inhibition (IC50) is 145 µM with EL4; 149 µM in test [1]; above 2000 µM in test [2]; 154 µM in the test on MCF7; above 2000 µM in test [3]; above 2000 µM in test [4].
Take `CC1(C)N=C2C[C@H]3C[C@H](C3(C)C)[C@@]2(C)OC1=O`: the concentration for half-maximal inhibition (IC50) in the test with EL4 was 149 µM; in test [1], 166 µM; in test [2], above 2000 µM; in the test on MCF7 it was 162 µM; in test [3], above 2000 µM; in test [4] it was above 2000 µM.
Consider `CC(C)(C)OC(=O)n1cnc(C[C@H]2N=C3C[C@H]4C[C@H](C4(C)C)[C@@]3(C)OC2=O)c1`, for which the IC50 in the test with EL4 is 139 µM; in test [1] it was 147 µM; in test [2], above 1300 µM; in the test on MCF7, 142 µM; in test [3], above 1300 µM; in test [4] it was above 1300 µM.
On to `C[C@@]12CCCC[C@H]1CC[C@@H]1OC(=O)CN=C12`, for which the IC50 in the test with EL4 is 7.7 µM; in test [1], 13 µM; in test [2], above 2000 µM; in the test with MCF7 it was 11 µM; in test [3], above 2000 µM; in test [4], above 2000 µM.
